This is an account of results in article PMC8941156 (Heliyon, 2022).

A short description of data set [1]: Single dose oral pharmacokinetic study of rubraxanthone in mice. The data set is classed as in vivo. The following applies: mouse, plasma, 700 mg/kg. The method in brief:
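Mice (7–8 weeks, 20 ± 5 g) were given a fresh suspension in virgin coconut oil orally. Under isoflurane, mandibular-vein blood was taken from six mice per time point over 0–24 h into lithium heparin, and plasma was stored at −80 °C. Plasma was extracted by acetonitrile precipitation with α-mangostin internal standard and read by UHPLC-DAD (0.128–5 µg/mL calibration). Non-compartmental analysis used trapezoidal AUC and Ke from log-linear regression of the last four points (3–5.5 h), reported as mean ± SD.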

Data set [2] can be described thus: Stability of rubraxanthone in mice plasma. Conditions: for freeze–thaw stability, % diff: mice plasma, three freeze–thaw rounds. The data set is classed as in vitro ADME. The method in brief:
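Blank mouse plasma was spiked at medium and high QC levels, extracted by acetonitrile precipitation with α-mangostin internal standard, and quantified by UHPLC-DAD at 243 nm. For freeze–thaw, four replicate samples per level went through three cycles. Post-preparative and plasma stability came from eight replicates per level. Results are given as % difference.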

The structures appear in SMILES notation.

Usually CL/F stands for the apparent clearance, not corrected for the fraction that reaches the circulation. Usually Tmax stands for the time at which the peak concentration occurs. In general, half-life refers to the time in which the quantity being followed falls by half. Read a low half-life as rapid decline.

Consider `COc1c(O)cc2oc3cc(O)cc(O)c3c(=O)c2c1C/C=C(\C)CCC=C(C)C` [rubraxanthone, 1,3,6,trihydroxy-8-geranyl-7-methoxy xanthone], for which, in data set [1], the CL/F was 18.7 mL/min/kg, the Tmax is 1.5 ± 0.99 h, the half-life was 6.72 ± 1.29 h and the k el was 2.78e-05 s⁻¹. For the same molecule, in data set [2] (HC sample (3.750 μg/mL)), the “freeze–thaw stability, % diff” value stood at 5.9%. In data set [2] (MC sample (2.067 μg/mL)), the “freeze–thaw stability, % diff” value turned out to be 0.49%. Besides, the “post-preparative and plasma stability” value in data set [2] (plasma kept at ambient temperature for 24 h before or after extraction vs plasma kept at -20 °C, MC and HC samples) is listed as “stable”.
